These results are taken from the RNAGym collection of RNA variant scans (doi:10.1126/science.aae0568).

This sample holds only a part of the variants without activity.

The labels stand for the following.
B1: tRNA (parent)
chain: GUUCCGUUGGCGUAAUGGUAACGCGUCUCCCUCCUAAGGAGAAGACUGCGGGUUCGAGUCCCGUACGGAACG

Variants of B1 are the subject of the data set. Kind of data set: yeast fitness relative to wild type (ratio to wild type); higher = fitter; tRNA-Arg(CCU), competitive growth, 37 C, YPD. The method in brief: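 Amplicons of the tRNA-Arg(CCU) gene were sequenced, 100-nucleotide paired-end, from the start population and from each end population of a pooled yeast competition. The competition, in six parallel replicates, lasted 24 hours in YPD at 37°C. Fitness relative to wild type was calculated from changes in genotype frequencies. Genotypes had to have ≥ 100 starting reads, and estimates < 0.5 were set to 0.5.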
As for U7A G12A C49U C62G, the yeast fitness is ≤ 0.5.

U7A A20G G23A U26G C66A: the yeast fitness was ≤ 0.5. The value for U7A C46A G68U was ≤ 0.5; that for U7A C27U C55U was ≤ 0.5; that for U7A A14U U16C A42U was ≤ 0.5. Consider G6U C27U G56A C61U, for which the yeast fitness is ≤ 0.5.

For U7C A14G A20C A57G, the yeast fitness was ≤ 0.5.

With G6C U8A G51A, the yeast fitness was ≤ 0.5.

In the case of U7A C29U A57C, the yeast fitness was ≤ 0.5. As for G6C U7G U19A C27G U53A, the figure is 0.612; as for U7A U32G C33A C62G C66U, ≤ 0.5; as for U7A C34G C66U, ≤ 0.5. Consider U7A C29A A65C, for which the yeast fitness is ≤ 0.5. On to U7A G10A A14G G41C A42U C46A C61G, for which the yeast fitness is ≤ 0.5. As to U7A U32A, the yeast fitness is 0.588. The value for U7A U32C was 0.764; that for G6C U13G was 0.56.

As to U7A A43G, the yeast fitness came out at 0.679. As for U7A C27U A57U A65C, the yeast fitness was ≤ 0.5. Turning to U7A A14G, the yeast fitness was found to be 0.709.

For the variant U7C A15G G18C, the yeast fitness is ≤ 0.5.

As for U7A U19C C27G A43U U47A A65U G67C, the yeast fitness was ≤ 0.5. As for U7A C11U A36U, the figure is ≤ 0.5; as for U7A A40G, 0.73; as for U7A A42U A45G A57C A69U, ≤ 0.5. The value for U7A U47A was 0.643; that for U7A U47G was 0.557. The value for U7A G9A U13A A43G G56A was ≤ 0.5. With U7A G12C A20G C34U C49G, the yeast fitness was ≤ 0.5. For the variant G6C G56A G67A, the yeast fitness is 0.588. As to U7A C30G A57U G58A, the yeast fitness is ≤ 0.5. As to U7A C29A, the yeast fitness was determined as 0.73. As for U7A G18A C29G A37G C60A C62G, the figure is ≤ 0.5; as for U7A C27A C66U, ≤ 0.5; as for G6C U16G C27U, ≤ 0.5. As for U7A C11G A36U A57C, the figure is ≤ 0.5; as for U7C A15U C29A G38C, ≤ 0.5.

For U7C A37C C60G A65U A70C, the yeast fitness turned out to be 0.569.

For the variant U7A U16C G17A C29U C31A G58A, the yeast fitness is ≤ 0.5. Turning to U7C A14G C33G G68C, the yeast fitness is ≤ 0.5. Consider U7A G17A C29U, for which the yeast fitness was ≤ 0.5. As for U7A A20C C29U C33G, the figure is 0.638; as for U7A A20G C31U A57C G67C, ≤ 0.5. As for U7A A20G G23A G44A G52C, the figure is ≤ 0.5; as for G6C U8C G58C, 0.685.

On to U7A G52A, for which the yeast fitness was 0.582.

For the variant U7A U32G C33G A70U, the yeast fitness is ≤ 0.5.

For U7A G39C A43C G44C U47C C61U, the yeast fitness is ≤ 0.5.

Turning to U7A A36G C60A, the yeast fitness was 0.533.

Consider U7A A15G G23C C33G G63A, for which the yeast fitness is ≤ 0.5. On to U7A G10C C22U C27G C61A C62U A65U A69C, for which the yeast fitness was ≤ 0.5. As for U7C A14G A43U C49G, the figure is ≤ 0.5. Take G6C U7C G9C: the yeast fitness was ≤ 0.5.

For the variant U7C A14C C30G A40C A43U C55U, the yeast fitness came out at 0.64. The value for U7A C34A G44A C46U A70C was ≤ 0.5; that for U7A G12A C27A was ≤ 0.5; that for G6C U28C A36C G51A C66A was ≤ 0.5. As for G6C U7A C29A G51C, the figure is ≤ 0.5; as for U7A U19G A70G, ≤ 0.5. For U7A U8A G25A G67C, the yeast fitness is ≤ 0.5. As for U7A C11U A65U, the figure is 0.682; as for G6U A70C, 0.813; as for G6C U19G G48C, ≤ 0.5.

Consider U7A G17A, for which the yeast fitness was determined as 0.731.

For the variant U7C A37C A40C A45U A57C A70C, the yeast fitness is ≤ 0.5. The value for G6C U26C A43C A57G C66U was ≤ 0.5; that for U7C A20U A40C C46U C55G A70U was 0.582; that for U7C A14U G68A was ≤ 0.5. The value for U7A A69C was 0.794; that for U7A A15U A40G was ≤ 0.5.

In the case of U7A A20G G23C C29G G51A G56U, the yeast fitness is ≤ 0.5. As for U7A G17A C30A A65C, the figure is ≤ 0.5. Take U7A G10A G41C A42U C46A: the yeast fitness was ≤ 0.5. On to U7A U16A A21G C29G C34A A65U C66U, for which the yeast fitness is ≤ 0.5. The value for G6C U7C G9C A65G was ≤ 0.5. The value for U7A G25U U32A G41A C61U was 0.589; that for U7A U26C U64A was ≤ 0.5; that for G6C U13C G50A was ≤ 0.5. On to U7A A20G G41A A42C G50C A70G, for which the yeast fitness is ≤ 0.5. As for U7A A42U A45G, the figure is ≤ 0.5; as for U7C A14C A65G A70C, ≤ 0.5. As for G6C U16G A45U, the figure is 0.584; as for U7A C27U C29U G58A G68A, ≤ 0.5. The value for U7A C55U C61A was 0.508. As to U7A G10A A37G G41C A42U C46A C61G, the yeast fitness was 0.738. The value for U7A U28A U32G G50C U54C was ≤ 0.5; that for U7A G23A A42G C62U was ≤ 0.5; that for U7A C31U was 0.683. On to U7C A15U A69U, for which the yeast fitness turned out to be 0.527. The value for U7A G9C G17C C29G C33G G41C C66U was ≤ 0.5. As for G6C G56A C60G, the figure is ≤ 0.5. As for U7A C61A, the yeast fitness amounted to 0.603. Take U7A U8A G10C C27G C34G A45C G68U: the yeast fitness is ≤ 0.5.

For the variant U7A A37G A43G U53A G58C C66G, the yeast fitness is ≤ 0.5.

As for U7A G41C U54A, the yeast fitness came to 0.588.

G6C U8A: the yeast fitness was determined as 0.674. As for U7A C34G U53C, the figure is 0.726. U7A A36G A40G G56C C62A: the yeast fitness was ≤ 0.5.

Regarding U7A A42G G52C G56A, the yeast fitness was ≤ 0.5. The value for G6C U7C C27U was ≤ 0.5. The value for U7A G9C G17C G48A G63A was 0.584.

On to U7A G12A G18U C31U C49G, for which the yeast fitness is ≤ 0.5.

As to G6C U7G C24U C27A A57G, the yeast fitness is ≤ 0.5. The value for U7A A21C U32C G48C C60A was ≤ 0.5.

In the case of U7A G10A G41U C49U, the yeast fitness was 0.615. As for U7A U16C A65U, the figure is 0.688; as for U7A C30U C33U C46U, ≤ 0.5; as for U7A U8G A69C, ≤ 0.5.

As to U7A A15G G23A G51A C55A C66U, the yeast fitness is ≤ 0.5. With U7A G9C A14G G17C G48A, the yeast fitness is ≤ 0.5. The value for U7A A42C was 0.775; that for U7C A21G A42U G58A was 0.552.

Turning to U7A C33A G50A C61G, the yeast fitness is ≤ 0.5. Regarding U7A A36C G51C G63A, the yeast fitness was ≤ 0.5.

For U7A G23C C31U, the yeast fitness was ≤ 0.5. As for U7A C11G C27U A37C G51C G67U, the figure is 0.504; as for U7A G9C G12A G17C G48A, ≤ 0.5; as for U7A A20C A21G G23A, 0.65. As for U7A C62G, the figure is 0.63; as for U7A G56A, 0.673. As for U7A A15G C34G, the figure is ≤ 0.5; as for U7A U8C C29U, ≤ 0.5. As for U7A A15U A40G G48A G68C, the yeast fitness is ≤ 0.5. Take U7A U16C A21U U26A: the yeast fitness was found to be 0.537. As for U7A G44C G63A, the figure is ≤ 0.5. As for G6C U28G, the figure is 0.644. Consider G6C U7A U64G, for which the yeast fitness is ≤ 0.5. As for U7A C11U A36U A57C, the figure is ≤ 0.5; as for U7A G23C C33G C46U U64C, 0.579; as for U7A C24U U47C, 0.566.

Take U7A U16C C24G C30G A36U: the yeast fitness was ≤ 0.5. As for U7C A15U C34A G39C A40C G56C C61G C62G G68C, the figure is ≤ 0.5. The value for U7A C55A A65C was ≤ 0.5. As for U7A A15U U54C, the figure is ≤ 0.5. Consider U7A A42G C55G A57C, for which the yeast fitness was ≤ 0.5. The value for U7A A20C G25A G68C was ≤ 0.5; that for U7A G52C G56A was 0.554; that for U7C A21G was 0.761.

On to U7A A15U A36C A37U A43C C46U C49G G50A, for which the yeast fitness was ≤ 0.5.

U7A G17C C24G C29A G58C A69C: the yeast fitness is ≤ 0.5.

For G6C U47C C61U, the yeast fitness was 0.533. As for U7A G10A C60U, the yeast fitness turned out to be 0.607. Consider U7A C24G C29G C30U A40C A65U, for which the yeast fitness was 0.59. With U7A C22A C31G U32G A42G G52A, the yeast fitness was ≤ 0.5. As for U7A C11A G18A C31U C34U U47C C49A G56A A57U, the figure is ≤ 0.5. The value for U7A A14U A15C U32C C46U G51C was ≤ 0.5; that for U7C A14G A43G A69C was ≤ 0.5; that for U7A A14G C31U G39C A40C A45U G68C was 0.555.

With U7A G9C G17C C34A G44A C46U G68A, the yeast fitness is ≤ 0.5. U7A A36C: the yeast fitness was determined as 0.512. For U7A C29A G50C U54C, the yeast fitness was ≤ 0.5. As for U7A G12A U64A, the figure is ≤ 0.5; as for U7A C29A U47C G58A C61G A70U, 0.588. For the variant U7A A14C A20G C27U A45U G67A, the yeast fitness was ≤ 0.5. For G6C U32C A36C, the yeast fitness was ≤ 0.5. As for G6C U13C C24G C34U U53C C55G C62A, the figure is ≤ 0.5; as for U7A A14U A36U G50C U54A G56A C61A, ≤ 0.5. U7A A15C C27A U47C: the yeast fitness was ≤ 0.5. As for U7A G18C C22U C24U C60U, the figure is ≤ 0.5; as for U7A U26G U32G A42U A45G A69U, ≤ 0.5. Consider U7A A20G C46G G67C A69C, for which the yeast fitness is ≤ 0.5. As for U7C A21U C30U C33G A70U, the figure is ≤ 0.5; as for U7A A40C C60A, 0.543. The value for U7A G67U was 0.771; that for U7C A20U C29U C30G C34A U35A C66A was ≤ 0.5; that for U7C A20G C24U C49A G67C was ≤ 0.5. The value for U7A C27U G52C G68C was ≤ 0.5.
